Experimental data from ChEMBL document CHEMBL3864138, “First discovery of novel 3-hydroxy-quinazoline-2,4(1H,3H)-diones as specific anti-vaccinia and adenovirus agents via 'privileged scaffold' refining approach” (Bioorg Med Chem Lett, 2016).

Legend:
[1] = Cytotoxicity against HEL cells assessed as alteration of cell morphology after 3 days by microscopic analysis; type: toxicity, cell-based; conditions: human
In short: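 HEL cell cultures were checked by microscopy for compound cytotoxicity, reported as MCC. The highest concentration tested was […].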

Human adenovirus 2 = assay: Antiviral activity against Human adenovirus 2 infected in HEL cells assessed as inhibition of virus-induced cytopathicity; type: functional, cell-based; conditions: Human mastadenovirus C
Vaccinia virus [2] = assay: Antiviral activity against Vaccinia virus infected in HEL cells assessed as inhibition of virus-induced cytopathicity; type: functional, cell-based; conditions: Orthopoxvirus vaccinia
Vaccinia virus [3] = assay: Potency index, ratio of cidofovir EC50 against Vaccinia virus infected in HEL cells to compound EC50 against Vaccinia virus infected in HEL cells; type: functional, Orthopoxvirus vaccinia
Vaccinia virus [4] = assay: Potency index, ratio of brivudin EC50 against Vaccinia virus infected in HEL cells to compound EC50 against Vaccinia virus infected in HEL cells; type: functional, Orthopoxvirus vaccinia

Compound | MCC at 72 h [1] [µM] | EC50 (Human adenovirus 2) [µM] | EC50 (Vaccinia virus [2]) [µM] | Ratio EC50 (Vaccinia virus [3]) | Ratio EC50 (Vaccinia virus [4])
Cn1c(=O)n(O)c(=O)c2cc(-c3cn(Cc4ccccc4F)nn3)ccc21 | > 100 | > 100 | > 100 |  | 
Cc1ccccc1Cn1cc(-c2ccc3c(c2)c(=O)n(O)c(=O)n3C)nn1 | 100 | > 100 | > 100 |  | 
CCn1c(=O)n(O)c(=O)c2cc(-c3cn(Cc4ccccc4F)nn3)ccc21 | > 100 | 6.5 | > 100 |  | 
CCn1c(=O)n(O)c(=O)c2cc(-c3cn(Cc4c(F)cccc4F)nn3)ccc21 | > 100 | 8 | > 100 |  | 
CCn1c(=O)n(O)c(=O)c2cc(-c3cn(Cc4ccccc4C)nn3)ccc21 | 20 | > 100 | > 100 |  | 
Cn1c(=O)n(O)c(=O)c2cc(-c3cn(Cc4ccccc4)nn3)ccc21 | > 100 | > 100 | > 100 |  | 
CCn1c(=O)n(O)c(=O)c2cc(-c3cn(Cc4ccc(C#N)cc4)nn3)ccc21 | > 100 | > 100 | 15 |  | 
CCn1c(=O)n(O)c(=O)c2cc(-c3cn(Cc4ccc(F)c(F)c4)nn3)ccc21 | 20 | > 100 | 1.9 |  | 
CCn1c(=O)n(O)c(=O)c2cc(-c3cn(Cc4ccc(F)cc4F)nn3)ccc21 | 20 | > 100 | > 100 |  | 
Cn1c(=O)n(O)c(=O)c2cc(-c3cn(Cc4ccc(F)c(F)c4)nn3)ccc21 | 100 | > 100 | 5 |  | 
CCn1c(=O)n(O)c(=O)c2cc(-c3cn(Cc4ccccc4)nn3)ccc21 | > 100 | 12 | > 100 |  | 
Cn1c(=O)n(O)c(=O)c2cc(-c3cn(Cc4ccc(F)cc4F)nn3)ccc21 | 100 | > 100 | > 100 |  | 
CCn1c(=O)n(O)c(=O)c2cc(-c3cn(Cc4ccc([N+](=O)[O-])cc4)nn3)ccc21 | > 100 | > 100 | 1.7 | 15 | 8 - 15
Cn1c(=O)n(O)c(=O)c2cc(-c3cn(Cc4cccc(F)c4)nn3)ccc21 | > 100 | > 100 | > 100 |  | 
Cn1c(=O)n(O)c(=O)c2cc(-c3cn(Cc4c(Cl)cccc4Cl)nn3)ccc21 | > 100 | > 100 | > 100 |  | 
Cn1c(=O)n(O)c(=O)c2cc(-c3cn(Cc4ccc([N+](=O)[O-])cc4)nn3)ccc21 | > 100 | > 100 | 2.4 |  | 
CCn1c(=O)n(O)c(=O)c2cc(-c3cn(Cc4ccc(OC)cc4)nn3)ccc21 | > 100 | 6.2 | > 100 |  | 
CCn1c(=O)n(O)c(=O)c2cc(-c3cn(Cc4cc(F)ccc4F)nn3)ccc21 | 20 | > 100 | > 100 |  | 
Cn1c(=O)n(O)c(=O)c2cc(-c3cn(Cc4ccc(F)cc4)nn3)ccc21 | > 100 | > 100 | > 100 |  | 
COc1ccc(Cn2cc(-c3ccc4c(c3)c(=O)n(O)c(=O)n4C)nn2)cc1 | > 100 | 12 | > 100 |  | 
Cn1c(=O)n(O)c(=O)c2cc(-c3cn(Cc4ccc(C#N)cc4)nn3)ccc21 | > 100 | > 100 | > 100 |  | 
Cn1c(=O)n(O)c(=O)c2cc(-c3cn(Cc4c(F)cccc4F)nn3)ccc21 | 100 | > 100 | > 100 |  | 
CCn1c(=O)n(O)c(=O)c2cc(-c3cn(Cc4cccc(F)c4)nn3)ccc21 | > 100 | 13 | > 100 |  | 
CCn1c(=O)n(O)c(=O)c2cc(-c3cn(Cc4ccc(F)cc4)nn3)ccc21 | 100 | > 100 | > 100 |  | 
Cn1c(=O)n(O)c(=O)c2cc(-c3cn(Cc4cc(F)ccc4F)nn3)ccc21 | > 100 | > 100 | > 100 |  | 
CCn1c(=O)n(O)c(=O)c2cc(-c3cn(Cc4c(Cl)cccc4Cl)nn3)ccc21 | > 100 | > 100 | > 100 |  | 
Cc1cn([C@H]2C[C@H](F)[C@@H](CO)O2)c(=O)[nH]c1=O [ALOVUDINE] | > 250 | 10 |  |  | 
O=c1[nH]c(=O)n([C@H]2C[C@H](O)[C@@H](CO)O2)cc1/C=C/Br [BRIVUDINE] | > 250 |  | 15 |  | 
Nc1ccn(C[C@@H](CO)OCP(=O)(O)O)c(=O)n1 [CIDOFOVIR] | > 250 | 10 | 25 |  | 
Nc1ccn([C@H]2CC[C@@H](CO)O2)c(=O)n1 [ZALCITABINE] | > 250 | 7.2 |  |  | 
